High-throughput results from PubChem BioAssay.
CRFBP-R2 block: CRF-BP/CRF-R2 complex antagonism | HEK293 CRF-R2/CRF-BP, CRF-induced calcium fluorescence | inhibition, % at 11.8 µM | 0.59% of 350,000 active;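 active = inhibition of the ligand-induced calcium signal above about 50% at the single tested concentration, limit read from the data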
DDE Tn7 FP inh: inhibitors of Tn7 peptide binding to human fibrin DD(E) | P02675 | FP displacement of FITC-Tn7 peptide from fibrin DD(E); 0% = median of compound wells per plate | inhibition, % at 8.3 µM | 0.13% of 370,000 active | AID 720508;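 active = inhibition above the mean of compounds falling within the control limits plus 3 SD of them, cut at about 14% in these data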
Target sequence (P02675 whole entry, looked up): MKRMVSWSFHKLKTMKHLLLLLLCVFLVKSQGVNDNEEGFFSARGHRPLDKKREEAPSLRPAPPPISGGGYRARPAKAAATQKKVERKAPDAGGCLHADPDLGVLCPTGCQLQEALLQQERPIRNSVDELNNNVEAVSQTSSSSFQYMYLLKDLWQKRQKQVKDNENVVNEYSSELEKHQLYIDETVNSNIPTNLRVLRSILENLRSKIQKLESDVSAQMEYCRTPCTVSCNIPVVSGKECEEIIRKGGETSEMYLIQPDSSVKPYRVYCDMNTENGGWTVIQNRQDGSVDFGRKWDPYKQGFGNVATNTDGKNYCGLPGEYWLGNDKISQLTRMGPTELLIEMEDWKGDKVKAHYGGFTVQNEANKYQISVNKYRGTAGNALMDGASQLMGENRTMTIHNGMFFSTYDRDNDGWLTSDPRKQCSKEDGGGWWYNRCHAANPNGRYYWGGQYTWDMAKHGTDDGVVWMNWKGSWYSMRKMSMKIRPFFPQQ
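Assay system: Human fibrin DD(E) protein | Medium: Tris buffer with calcium and detergent, pH 7.8 | Reagent: 0.1 µM fluorescent Tn7 | Compound dosing: Single point at 8.3 µM | Times: 10 min preincubation, 3 h with tracer, room temperature | Detection: Fluorescence polarization of the labelled Tn7 tracer | Controls: Aha-Tn7 high control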
NRP1-CendR mod: alters CendR peptide binding to human NRP-1 | FAM-RPARPAR peptide binding to NRP-1, fluorescence polarization | O14786 | inhibition, % at 25 µM | 0.85% of 360,000 active | AID 602438;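 active = inhibition or corrected inhibition above about 18%, plus a signal ratio from 0.5 to 1.5, limit read from the data, passing the limit was not always enough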
KLK7 zymogen act: activators of human kallikrein-7 zymogen | P49862 | purified proKLK7, EDANS-DABCYL substrate fluorescence; 100% is mature enzyme control, 0% vehicle | activation, % at 7 µM | 0.9% of 370,000 active | AID 652039;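 active = activation above the mean of all tested compounds plus 3 SD, computed per campaign excluding outliers beyond control limits, cut at about 13% in these data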
Target sequence (P49862 whole entry, looked up): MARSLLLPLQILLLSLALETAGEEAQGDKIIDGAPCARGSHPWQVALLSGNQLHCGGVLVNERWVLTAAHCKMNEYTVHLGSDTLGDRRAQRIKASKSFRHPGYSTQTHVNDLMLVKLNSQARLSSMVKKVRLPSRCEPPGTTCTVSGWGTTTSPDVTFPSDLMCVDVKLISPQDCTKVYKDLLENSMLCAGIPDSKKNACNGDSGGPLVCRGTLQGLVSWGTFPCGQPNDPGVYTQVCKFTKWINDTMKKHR
CRFBP-R2 agonist: CRF-BP/CRF-R2 complex agonism. HEK293 CRF-R2/CRF-BP, calcium dye fluorescence (FLIPR); percent of saturating CRF peptide response. activation, % at 13.2 µM. 0.46% of 350,000 active;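 active = activation of at least 50%, plus an integration ratio under a set limit after plate pattern correction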
DDE Tn6 FP inh: disrupts Tn6 cyclic peptide binding to fibrin D-Dimer-E complex; Fibrin DD(E) TRITC-Tn6 fluorescence polarization displacement; 0.21% of 370,000 active; inhibition, % at 8.3 µM;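 active = inhibition above a per-campaign cutoff: mean of compounds within control limits plus 3 SD, cut at about 15% in these data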
proKLK7 act conf: confirmation of human kallikrein-7 zymogen activators | shares compounds with KLK7 zymogen act | purified proKLK7, EDANS-DABCYL substrate fluorescence; scaled: vehicle 0, mature enzyme 100 | activation, % at 7 µM | 68% of 3,200 active;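 active = activation, as change over the incubation, above the mean of all tested compounds plus 3 SD, cut at about 13% in these data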
EDANS-DABCYL int: optically interferes with EDANS-DABCYL signal, flagging KLK7 hits; shares compounds with KLK7 zymogen act; EDANS-DABCYL substrate fluorescence interference, no enzyme, 4 h; solvent 0%, active enzyme control 100%; activation, % at 7 µM; 80% of 3,200 active;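 active = activation above the all-compound mean plus 3 SD, ignoring values outside control-based bounds, cut at about 4.8% in these data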;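 also: value is the 4 h activation minus the activation read at time zero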
DDE Tn7 confirm: DD(E)-Tn7 binding inhibition, FP confirmation | FP displacement of TRITC-Tn7 peptide from DD(E); 0% set at plate's compound-well median | 5% of 460 active | AID 720628 | inhibition, % at 8.3 µM | shares compounds with DDE Tn7 FP inh;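 active = inhibition above the campaign cutoff, the mean of compounds within control limits plus 3 SD, cut at about 14% in these data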;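 also: displacers lower polarization since freed probe rises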
DDE Tn7 FP ctr: counter-screen hit for Tn7 peptide-fibrin DD(E) binding disruption; shares compounds with DDE Tn7 FP inh; TRITC-Tn7 probe displacement, fluorescence polarization; inhibition, % at 8.3 µM; 3% of 460 active; AID 720633;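 active = inhibition above the cutoff, the mean of compounds lying between the control bounds plus 3 SD of those compounds, cut at about 17% in these data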
DDE Tn6 FP ctr: counter-screen for inhibitors of Tn6 peptide binding to fibrin DD(E) | 2% of 680 active | inhibition, % at 8.3 µM | shares compounds with DDE Tn6 FP inh | AID 720621 | TRITC-Tn6 fluorescence polarization displacement; 0% = median of compound wells, not DMSO;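 active = inhibition above the mean of test compounds lying between the control limits plus 3 SD of those, cut at about 14% in these data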
DDE Tn6 confirm: DD(E)-Tn6 binding inhibition, FP confirmation; shares compounds with DDE Tn6 FP inh; FP displacement of TRITC-Tn6 peptide from DD(E); 0% = per-plate median of test wells; inhibition, % at 8.3 µM; 10% of 680 active;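 active = inhibition above the mean of compounds lying within the control limits plus 3 SD, cut at about 16% in these data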
Each line names hits and unclear results; the compound was inactive in the other large screens (follow-up assays come after a bar, where shown). This is a sample that favours compounds with a hit; in the whole collection about 2.9% have one here.

Cc1ccc(NC(=O)CSc2nnc(-c3cc(-c4ccc(Cl)cc4)n[nH]3)n2N)cc1	none (no result: CRFBP-R2 block, NRP1-CendR mod, CRFBP-R2 agonist)
O=C1c2cccc3c(O)ccc(c23)C(=O)N1c1ccc(Cl)cc1	DDE Tn7 FP inh 40 | DDE Tn7 confirm inactive | DDE Tn7 FP ctr inactive
Cc1ccc(C(=O)COC(=O)CN2C(=O)C3C4CCC(C4)C3C2=O)cc1[N+](=O)[O-] (stereo not drawn)	none
O=C(OCc1cn(Cc2cccc(F)c2)nn1)N1CCCCC1	none (no result: CRFBP-R2 block, NRP1-CendR mod, CRFBP-R2 agonist)
CCCCCCC[C@H](N)[C@H](O)C(=O)N(C)[C@@H](CCS(C)=O)C(=O)N[C@@H](Cc1ccc(O)cc1)C(=O)O (stereo partly drawn)	none (no result: CRFBP-R2 block, NRP1-CendR mod, KLK7 zymogen act, CRFBP-R2 agonist)
Cc1ccccc1NC(=O)C1CC(=O)N(c2ccc3c4c(cccc24)CC3)C1 (stereo not drawn)	none
Cc1cccc(-c2cccc3c4c([nH]c23)[C@@H]2C[C@H](N(C)C(=O)C3CCCCC3)[C@H]([C@H](C)O)CN2CC4)c1	none (no result: CRFBP-R2 block, NRP1-CendR mod, CRFBP-R2 agonist)
CC(NC(=O)COC(=O)[C@@H]1CCCN1S(=O)(=O)c1ccccc1F)C12CC3CC(CC(C3)C1)C2 (stereo partly drawn)	DDE Tn7 FP inh 14 | DDE Tn7 confirm inactive | DDE Tn7 FP ctr inactive
C=C[C@@H]1c2cc(C)ccc2N(S(=O)(=O)c2ccc(C)cc2)[C@H](c2ccccc2)C1(C#N)C#N	DDE Tn7 FP inh 14 | DDE Tn7 confirm inactive | DDE Tn7 FP ctr inactive
O=C1C=CC(O)(c2cc(=O)c3c(O)cc(O)cc3o2)C=C1	DDE Tn7 FP inh 14 | DDE Tn7 confirm inactive | DDE Tn7 FP ctr inactive
Cc1cc(O)cc(=O)n1-c1ccc(Cl)c(C(F)(F)F)c1	none (no result: CRFBP-R2 block, NRP1-CendR mod, CRFBP-R2 agonist)
CC(CCN1CCC(C(O)(c2ccccc2)c2ccccc2)CC1)Oc1cccc(Br)c1 (stereo not drawn)	none (no result: CRFBP-R2 block, NRP1-CendR mod, CRFBP-R2 agonist)
O=C(Nc1cccc(OC(F)(F)F)c1)c1ccc(-c2cccnc2)c2ccoc12	DDE Tn7 FP inh 14 (no result: CRFBP-R2 block, CRFBP-R2 agonist) | DDE Tn7 confirm inactive | DDE Tn7 FP ctr inactive
CCCCCCn1c(=O)[nH]c2nc3cc(N)c(C)cc3nc2c1=O	DDE Tn7 FP inh 30, CRFBP-R2 agonist 325 | DDE Tn7 confirm inactive | DDE Tn7 FP ctr inactive
COc1ccccc1CNC(=O)N(CCc1c(C)[nH]c2ccccc12)Cc1cccs1	none (no result: CRFBP-R2 block, NRP1-CendR mod, CRFBP-R2 agonist)
Cc1cccn2c(=O)c(/C=C(\C#N)C(=O)NCc3ccccc3)c(N3CCC(C(N)=O)CC3)nc12	DDE Tn7 FP inh 16 | DDE Tn7 confirm inactive | DDE Tn7 FP ctr inactive
S=C(Nc1ccc(I)cc1)OC1CCC12CCC(c1ccccc1)CC2 (stereo not drawn)	none (no result: CRFBP-R2 block, NRP1-CendR mod, CRFBP-R2 agonist)
Cc1ccc(-c2c(C#N)c(N)n(-c3ccc(Cl)cc3)c(=O)c2C#N)cc1	DDE Tn7 FP inh 14 (no result: CRFBP-R2 block, CRFBP-R2 agonist) | DDE Tn7 confirm inactive | DDE Tn7 FP ctr inactive
CCOC(=O)[C@@]12CN(C(=O)OC(C)(C)C)CC=C1N(Cc1ccc(OC)cc1)C(=O)[C@H]2CC(=O)NCCc1ccccc1OC	none (no result: CRFBP-R2 block, NRP1-CendR mod, CRFBP-R2 agonist)
Cc1nn(C)c(C)c1CCC(=O)O	DDE Tn7 FP inh 14 | DDE Tn7 confirm inactive | DDE Tn7 FP ctr inactive
CCOC(=O)C1CCN(CC(=O)N2CCc3ccccc32)CC1	DDE Tn7 FP inh 14 | DDE Tn7 confirm inactive | DDE Tn7 FP ctr inactive
COc1ccccc1-c1ccc2c(c1)C(C)(Cc1cccc(C#N)c1)C(=O)N2 (stereo not drawn)	DDE Tn7 FP inh 16 (no result: CRFBP-R2 block, CRFBP-R2 agonist) | DDE Tn7 confirm inactive | DDE Tn7 FP ctr inactive
CC(=O)Nc1ccc(NC(=O)c2c([N+](=O)[O-])cnn2C)cc1	DDE Tn7 FP inh 15 | DDE Tn7 confirm inactive | DDE Tn7 FP ctr inactive
Cc1ccc(N/C=C/C(=O)c2ccc(C)cc2)cc1	DDE Tn7 FP inh 15 | DDE Tn7 confirm inactive | DDE Tn7 FP ctr inactive
C[C@H]1CN=C(N(C)C)N1CCCCc1ccccc1	DDE Tn7 FP inh 16 | DDE Tn7 confirm inactive | DDE Tn7 FP ctr inactive
NC(=O)c1c(N)[nH]c(C(=O)c2ccccc2)c1-c1ccccc1	none (no result: CRFBP-R2 block, NRP1-CendR mod, CRFBP-R2 agonist)
O=C(NCCN1CCC(Cc2ccccc2)CC1)C1CCCN(S(=O)(=O)c2ccc([N+](=O)[O-])cc2)C1 (stereo not drawn)	none (no result: CRFBP-R2 block, NRP1-CendR mod, CRFBP-R2 agonist)
CN1/C(=C\C=O)C(C)(C)c2ccccc21	none
COc1ccc(N2CCCN(CC(=O)Nc3ccc(Cl)cc3)CC2)cc1	none (no result: CRFBP-R2 block, NRP1-CendR mod, CRFBP-R2 agonist)
CCn1c(=O)cc(SCC(=O)Nc2cccnc2)c2ccccc21	DDE Tn7 FP inh 14 | DDE Tn7 confirm inactive | DDE Tn7 FP ctr inactive
CCCCc1cc(=O)oc2c(CN(C)C)c(O)ccc12	KLK7 zymogen act 55, DDE Tn6 FP inh 16 | proKLK7 act conf 63 | EDANS-DABCYL int 66 | DDE Tn6 FP ctr inactive | DDE Tn6 confirm inactive
Cc1cc(C(F)F)n2ncc(C(=O)NCc3ccccc3C(F)(F)F)c2n1	DDE Tn7 FP inh 14 | DDE Tn7 confirm inactive | DDE Tn7 FP ctr inactive
CCc1ccc(CNC(=O)CCC(=O)N2Cc3cccc(OC)c3Oc3ncccc32)cc1	none
Cc1nc2sc(C(c3ccco3)N3CCC(C)CC3)c(O)n2n1 (stereo not drawn)	none
Cc1ccc(CN2CCCC2(C)C(=O)NC(C)C)cc1 (stereo not drawn)	DDE Tn7 FP inh 14 (no result: CRFBP-R2 block, CRFBP-R2 agonist) | DDE Tn7 confirm inactive | DDE Tn7 FP ctr inactive
O=C(NCc1ccccc1)[C@@H]1CCCN1C(=O)[C@H]1CCCN1C(=O)c1ccc(F)c(F)c1	none (no result: CRFBP-R2 block, NRP1-CendR mod, CRFBP-R2 agonist)
COc1ccccc1NC(=S)OC1CCC12CCC(c1ccccc1)CC2 (stereo not drawn)	none (no result: CRFBP-R2 block, NRP1-CendR mod, CRFBP-R2 agonist)
NC(=O)COc1cc2oc(=O)c3c(c2cc1Cl)CCCC3	none
Cc1ccc2c(c1)C1CS(=O)(=O)N(Cc3ccc(F)cc3)CN1C2 (stereo not drawn)	none (no result: CRFBP-R2 block, NRP1-CendR mod, CRFBP-R2 agonist)
